LYPLA2 inh – LYPLA2 inhibitors, primary screen, counter-screen for PME1 inhibitor project, biochemical, fluorescence polarization, FP-Rh probe ABPP | Acyl-protein thioesterase 2 (Homo sapiens), O95372 | recombinant LYPLA2 | inhibition, % at 5.9 µM | 0.38% of 320,000 active | AID 2177, 2009;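 active = inhibition above the screen-wide mean plus 3 SD, limit set per campaign, cut at about 26% in these data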;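 note: 0% = LYPLA2 with DMSO and 100% = wells lacking LYPLA2 enzyme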
LYPLA1 counter – LYPLA1 inhibitors, primary screen, counter-screen for PME1 inhibitor project, biochemical, fluorescence polarization, FP-Rh probe ABPP; Acyl-protein thioesterase 1 (Homo sapiens), O75608; recombinant LYPLA1; inhibition, % at 5.9 µM; 0.16% of 320,000 active; AID 2174, 2009;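 active = inhibition above the mean of all tested compounds plus 3 SD, set per campaign, cut at about 14% in these data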;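 note: inhibitors block serine hydrolase probe labeling of LYPLA1 so polarization falls; 0% = enzyme with DMSO and 100% = wells lacking LYPLA1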
procasp3 activ – activators of human procaspase-3 D3A mutant, primary screen, biochemical, absorbance, PC-3 D3A mutant, single concentration | Caspase-3 (Homo sapiens), P42574 | recombinant procaspase-3 D3A, Ac-DEVD-pNA absorbance 405 nm | activation, % at 8.5 µM | 0.11% of 330,000 active | AID 463141, 2010;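 active = activation above the mean of all tested compounds plus 3 SD, cut at about 21% in these data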;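 note: 0% = DMSO alone and 100% = DMSO wells spiked with extra 5 µM PC-3 D3A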
Target sequence (P42574 whole entry D9A/D28A/D175A): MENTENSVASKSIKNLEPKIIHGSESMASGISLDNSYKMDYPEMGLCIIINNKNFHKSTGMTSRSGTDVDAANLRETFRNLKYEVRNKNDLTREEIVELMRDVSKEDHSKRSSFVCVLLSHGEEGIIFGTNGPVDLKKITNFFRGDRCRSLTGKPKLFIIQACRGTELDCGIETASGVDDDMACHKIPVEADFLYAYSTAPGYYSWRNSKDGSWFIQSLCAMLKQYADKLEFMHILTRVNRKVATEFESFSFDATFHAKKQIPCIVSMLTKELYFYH
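Assay system – Procaspase-3 D3A mutant, all three cleavage aspartates alanine · Controls – DMSO-only low control, 5 µM PC-3 D3A high control · Schedule – 1 h compound preincubation, 2 h substrate hydrolysis at 25 °C · Signal – 405 nm absorbance of p-nitroaniline, reads at 0 and 120 min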
PREPL inhibitor – PREPL enzyme inhibitors, primary screen, biochemical, fluorescence polarization; recombinant PREPL, fluorescence polarization activity-based probe; inhibition, % at 5.96 µM; 0.68% of 320,000 active; in the data active = inhibition above about 43%;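 note: 0% = enzyme with DMSO and 100% = wells lacking enzyme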
procasp7 counter – procaspase-7 activators, primary screen, counter-screen for procaspase-3 activator project, biochemical, absorbance, HTS, human | Caspase-7 (Homo sapiens), P55210 | 0.093% of 330,000 active | activation, % at 8.5 µM | recombinant procaspase-7, Ac-DEVD-pNA absorbance 405 nm; D23A/D198A/D206A triple mutant, cannot self-cleave; scale: DMSO 0, 5 µM enzyme 100;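 active = percent activation above the screen-wide mean plus 3 SD, cut at about 25% in these data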
Target sequence (P55210 whole entry D23A/D198A/D206A): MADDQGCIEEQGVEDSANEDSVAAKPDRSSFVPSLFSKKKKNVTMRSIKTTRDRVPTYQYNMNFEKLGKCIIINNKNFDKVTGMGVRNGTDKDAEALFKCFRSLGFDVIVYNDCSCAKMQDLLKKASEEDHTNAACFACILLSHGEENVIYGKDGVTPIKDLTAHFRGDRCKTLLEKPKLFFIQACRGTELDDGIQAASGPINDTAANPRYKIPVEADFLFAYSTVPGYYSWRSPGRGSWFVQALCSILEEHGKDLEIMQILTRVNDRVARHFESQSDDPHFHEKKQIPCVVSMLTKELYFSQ
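buffer or medium = Zinc-free HEPES/NaCl buffer, pH 7.4 | material = Procaspase-7 triple mutant (PC-7 D3A) | input = 2 µM procaspase-7 mutant as dispensed | signal = Epi-absorbance of released pNA at 405 nm, two timepoints | timing = 1 h preincubation, 2 h reaction | replicates = singlicate compound testing | evaluation = % activation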
LYPLA2 confirm – LYPLA2 inhibitors, retest, confirmation, counter-screen for PME1 inhibitor project, biochemical, fluorescence polarization, FP-Rh probe ABPP. shares compounds with LYPLA2 inh. 72% of 1,100 active. recombinant LYPLA2. inhibition, % at 5.9 µM;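 active = mean inhibition across replicates above the hit cutoff set in the primary screen, cut at about 26% in these data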;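 note: blocked labeling of the enzyme by serine hydrolase FP-Rh probe lowers polarization; 0% = enzyme with DMSO and 100% = wells lacking LYPLA2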
LYPLA2 gel ABPP – LYPLA2 inhibitors in proteome, late-stage follow-up, gel-based competitive ABPP, fluorescence, assay provider. shares compounds with LYPLA2 inh. rhLYPLA2 in mouse brain proteome, gel ABPP FP-Rh. inhibition, % at 20 µM. 30% of 150 active. AID 652029, 2013;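 active = inhibition of LYPLA2 enzyme probe labeling above about 50%, limit read from the data; inactive = inhibition below that limit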;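 note: loss of FP-Rh probe labeling of the LYPLA2 gel band measured as band density; 0% = DMSO only control band and 100% = blank gel background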
The depositor's hits bear a star. Shown are actives, neighbours in structure and some others; about 1% of the full set was active somewhere.

What do the screens show for `O=C1c2ccc(Oc3ccc([N+](=O)[O-])cc3)cc2C(=O)N1CCCO`?
LYPLA2 inh: 46*; LYPLA1 counter: 4; procasp3 activ: 8; PREPL inhibitor: 19; procasp7 counter: 8; LYPLA2 confirm: 50*

Results for COc1ccccc1/C=C(/C(=O)OCC(=O)Nc1ccccc1C(C)C)c1ccccc1 ?
LYPLA2 inh: -11; LYPLA1 counter: -8; procasp3 activ: -7; PREPL inhibitor: -10; procasp7 counter: 9

What do the screens show for `O=C(C1CCN(S(=O)(=O)Cc2ccccc2)CC1)N1CCN(c2ncccn2)CC1`?
LYPLA2 inh: 6; LYPLA1 counter: 2; procasp3 activ: 3; PREPL inhibitor: 3; procasp7 counter: 7

How did O=C(O)CN1C(=O)/C(=C\c2cc(Br)ccc2OCc2ccc([N+](=O)[O-])cc2)SC1=S do in these assays?
LYPLA2 inh: 62*; LYPLA1 counter: 2; procasp3 activ: -8; PREPL inhibitor: 36; procasp7 counter: -11; LYPLA2 confirm: 64*

How did CC(C)/C=C/CN1CCC(Oc2ccc(C(=O)N3CCCC3)cc2)CC1 do in these assays?
LYPLA2 inh: 60*; LYPLA1 counter: 0; procasp3 activ: -2; PREPL inhibitor: -2; procasp7 counter: -2; LYPLA2 confirm: 5

Results for CCc1ccc(C(=O)N2CCC(c3nc4ccccc4s3)CC2)cc1 ?
LYPLA2 inh: 49*; LYPLA1 counter: 0; procasp3 activ: 5; PREPL inhibitor: -5; procasp7 counter: 4; LYPLA2 confirm: 39*

What do the screens show for `CC(C)NC(=O)CN1C(=O)CSc2ccc(S(=O)(=O)N3CCCC3)cc21`?
LYPLA2 inh: 5; LYPLA1 counter: -4; procasp3 activ: 7; PREPL inhibitor: 14; procasp7 counter: -1

Results for C(=N\n1cnnc1)/c1ccc(N2CCOCC2)s1 ?
LYPLA2 inh: 9; LYPLA1 counter: 2; procasp3 activ: -4; PREPL inhibitor: 3; procasp7 counter: -10

How did COc1ccc(N2CCN(C(=O)c3ccc(N(C)S(=O)(=O)c4ccc(OC)cc4)cc3)CC2)cc1 do in these assays?
LYPLA2 inh: 54*; LYPLA1 counter: 3; procasp3 activ: 1; PREPL inhibitor: 8; procasp7 counter: -1; LYPLA2 confirm: 58*; LYPLA2 gel ABPP: 36

How did CCN(CC(=O)NCc1cccs1)C(=O)c1cc(S(=O)(=O)N2CCOCC2)ccc1C do in these assays?
LYPLA2 inh: 29*; LYPLA1 counter: -4; procasp3 activ: -2; PREPL inhibitor: -6; procasp7 counter: -6; LYPLA2 confirm: -2

Results for CSc1cccc(CN2CCC(Oc3ccc(C(=O)N4CCCCC4)cc3)CC2)c1 ?
LYPLA2 inh: 31*; LYPLA1 counter: 4; procasp3 activ: 12; PREPL inhibitor: 12; procasp7 counter: 3; LYPLA2 confirm: 9

What do the screens show for `Cc1ccc(Nc2c([N+](=O)[O-])cc(C(=O)N3CC(=O)Nc4ccccc43)cc2[N+](=O)[O-])c(C)c1`?
LYPLA2 inh: 27*; LYPLA1 counter: 0; procasp3 activ: 0; PREPL inhibitor: -102; procasp7 counter: -3; LYPLA2 confirm: 28*

Results for Cc1ccc(C2(C)NC(=O)N(CC(=O)N3CCN(S(=O)(=O)c4cccc([N+](=O)[O-])c4)CC3)C2=O)cc1 (stereo not given) ?
procasp3 activ: 3; PREPL inhibitor: 15; procasp7 counter: 8

How did O=C(Nc1ccc([N+](=O)[O-])cc1)c1ccc(Cn2cc([N+](=O)[O-])cn2)cc1 do in these assays?
LYPLA2 inh: 46*; LYPLA1 counter: -6; procasp3 activ: 11; PREPL inhibitor: 2; procasp7 counter: 4; LYPLA2 confirm: 49*

What do the screens show for `O=C(Nc1ccc(C(=O)O)cc1)/C(=C\C=C\c1ccccc1)NC(=O)c1ccc(Br)cc1`?
LYPLA2 inh: -8; LYPLA1 counter: -8; procasp3 activ: -2; PREPL inhibitor: -17; procasp7 counter: 1

How did C/C(=C\c1ccccc1)C(=O)N1CCN(c2cccc(C(F)(F)F)c2)CC1 do in these assays?
LYPLA2 inh: 7; LYPLA1 counter: -1; procasp3 activ: -5; PREPL inhibitor: 1; procasp7 counter: -2

Results for Fc1ccc(CSc2ncnc3ccccc23)cc1 ?
LYPLA2 inh: 26*; LYPLA1 counter: 0; procasp3 activ: 11; PREPL inhibitor: 12; procasp7 counter: 4; LYPLA2 confirm: 26*

Results for COc1ccc(Oc2ccc(N/C=C3/CCCC3=O)cc2)cc1 ?
LYPLA2 inh: 41*; LYPLA1 counter: 3; procasp3 activ: -3; PREPL inhibitor: 3; procasp7 counter: -1; LYPLA2 confirm: 36*

Results for CN(CC(=O)N1CCN(c2ccc(F)cc2)CC1)S(=O)(=O)c1ccc2c(c1)c(=O)n(C)c(=O)n2C ?
LYPLA2 inh: 8; LYPLA1 counter: 0; procasp3 activ: 3; PREPL inhibitor: 6; procasp7 counter: 5

Results for COCCCNC(=O)c1sc2ncn(CC(=O)Nc3ccc(C)c(Cl)c3)c(=O)c2c1C ?
LYPLA2 inh: 42*; LYPLA1 counter: -11; procasp3 activ: -4; PREPL inhibitor: 12; procasp7 counter: -5; LYPLA2 confirm: 35*

How did CC(=O)c1ccc(N2CCN(C(=O)C3CCN(S(=O)(=O)c4ccc(F)cc4)CC3)CC2)cc1 do in these assays?
LYPLA2 inh: 35*; LYPLA1 counter: 1; procasp3 activ: 4; PREPL inhibitor: 9; procasp7 counter: 9; LYPLA2 confirm: 25

Results for Cc1nc2sc(C(c3ccc(Cl)cc3)N3CCN(c4ccccc4F)CC3)c(O)n2n1 (stereo not given) ?
LYPLA2 inh: 29*; LYPLA1 counter: 5; procasp3 activ: 3; PREPL inhibitor: -2; procasp7 counter: 7; LYPLA2 confirm: 30*
